Reference: ChEMBL document CHEMBL1926657, “Novel bioactive metabolites of dipyrone (metamizol)” (Bioorg Med Chem, 2012)
Active and inactive are the calls of the source. The calls are words filed in the database; no cut-off is given here.

Assays:
[1] = target: T1, Prostaglandin G/H synthase 2 (Mus musculus, UniProt Q05769); assay: Inhibition of COX-2 in C57BL/6 mouse brain homogenate; type: tissue-based
T1 sequence (Q05769 whole entry): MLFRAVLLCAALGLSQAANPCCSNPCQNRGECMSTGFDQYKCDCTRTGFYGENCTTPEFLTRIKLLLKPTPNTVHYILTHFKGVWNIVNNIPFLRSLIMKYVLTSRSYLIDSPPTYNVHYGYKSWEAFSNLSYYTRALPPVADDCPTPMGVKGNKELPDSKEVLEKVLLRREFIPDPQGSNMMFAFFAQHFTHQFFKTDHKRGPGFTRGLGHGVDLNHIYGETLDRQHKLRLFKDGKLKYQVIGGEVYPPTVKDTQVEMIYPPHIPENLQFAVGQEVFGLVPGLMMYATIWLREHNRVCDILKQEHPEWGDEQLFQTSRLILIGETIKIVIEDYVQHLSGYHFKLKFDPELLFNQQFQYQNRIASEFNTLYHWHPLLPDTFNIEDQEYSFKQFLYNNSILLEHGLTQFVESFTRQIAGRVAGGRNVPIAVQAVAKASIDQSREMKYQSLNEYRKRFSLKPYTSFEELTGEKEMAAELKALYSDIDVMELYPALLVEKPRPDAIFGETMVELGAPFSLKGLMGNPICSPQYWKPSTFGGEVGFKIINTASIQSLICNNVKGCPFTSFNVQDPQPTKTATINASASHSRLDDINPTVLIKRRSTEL
Procedure, shortened: (§1)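 Brain homogenate from C57BL/6 mice was prepared on ice in 50 mM Tris pH 7.4 with 1 mM phenol and protease inhibitors. 20 µg of homogenate was incubated with inhibitor or vehicle. The reaction was started with 150 µM arachidonic acid at 37°C and stopped after 5 min with formic acid to pH 2.5. Prostanoids were extracted with ethyl acetate/hexane 7:1. PGE2 and 6-keto-PGF1α were measured by GC-MS/MS, and IC50 was determined.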

[2] = target: T2, Prostaglandin G/H synthase 1 (Mus musculus, UniProt P22437); assay: Inhibition of COX-1 in C57BL/6 mouse brain homogenate; type: tissue-based; procedure, shortened: as §1
T2 sequence (P22437 whole entry): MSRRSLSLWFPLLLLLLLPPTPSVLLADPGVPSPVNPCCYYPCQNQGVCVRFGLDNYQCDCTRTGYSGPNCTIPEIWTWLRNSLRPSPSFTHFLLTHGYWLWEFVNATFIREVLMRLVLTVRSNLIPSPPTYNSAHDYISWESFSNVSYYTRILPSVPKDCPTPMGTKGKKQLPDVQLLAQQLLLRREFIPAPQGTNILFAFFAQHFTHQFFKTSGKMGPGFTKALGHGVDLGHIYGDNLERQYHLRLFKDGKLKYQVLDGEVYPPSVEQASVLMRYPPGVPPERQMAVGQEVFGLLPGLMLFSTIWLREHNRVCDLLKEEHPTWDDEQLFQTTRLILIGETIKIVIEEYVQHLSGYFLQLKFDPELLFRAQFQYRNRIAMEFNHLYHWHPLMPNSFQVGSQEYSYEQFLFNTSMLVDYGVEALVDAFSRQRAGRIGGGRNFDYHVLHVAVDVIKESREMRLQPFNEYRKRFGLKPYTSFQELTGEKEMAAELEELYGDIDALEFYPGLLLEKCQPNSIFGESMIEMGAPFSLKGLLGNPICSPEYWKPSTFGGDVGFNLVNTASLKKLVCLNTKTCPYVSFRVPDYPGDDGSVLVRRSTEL

[3] = target: Cannabinoid receptor 1 (Homo sapiens, UniProt P21554); assay: Displacement of [3H]CP-55940 from human recombinant CB1 receptor expressed in HEK cells; type: cell-based, HEK293
Sequence of Cannabinoid receptor 1 (P21554 whole entry): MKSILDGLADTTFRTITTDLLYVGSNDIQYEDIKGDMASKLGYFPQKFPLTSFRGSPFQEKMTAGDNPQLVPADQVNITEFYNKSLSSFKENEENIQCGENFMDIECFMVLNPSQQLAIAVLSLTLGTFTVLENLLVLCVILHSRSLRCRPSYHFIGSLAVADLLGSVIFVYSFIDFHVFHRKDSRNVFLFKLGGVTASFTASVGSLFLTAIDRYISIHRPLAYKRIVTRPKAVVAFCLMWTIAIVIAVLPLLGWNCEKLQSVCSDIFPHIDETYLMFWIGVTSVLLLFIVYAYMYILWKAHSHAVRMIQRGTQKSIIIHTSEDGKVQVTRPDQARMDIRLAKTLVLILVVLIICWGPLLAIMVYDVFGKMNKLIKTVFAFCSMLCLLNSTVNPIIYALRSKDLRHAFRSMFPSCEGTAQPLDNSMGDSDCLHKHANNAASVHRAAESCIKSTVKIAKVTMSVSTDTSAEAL

[4] = species on record: Mus musculus; assay: Inhibition of COX-mediated PGE2 production in C57BL/6 mouse brain homogenate at 100 nM to 100 uM; type: tissue-based
Procedure, shortened: (§2)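 Mouse brain homogenate (20 µg) made on ice in 50 mM Tris pH 7.4 with 1 mM phenol and protease inhibitors, then incubated with inhibitor or vehicle. Reaction started with 150 µM arachidonic acid at 37°C, stopped after 5 min by acidifying to pH 2.5 with 1% formic acid. Prostanoids extracted in ethyl acetate/hexane (7:1), and PGE2 or 6-keto-PGF1α quantified by GC-MS/MS.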

[5] = target: Cannabinoid receptor 2 (Homo sapiens, UniProt P34972); assay: Displacement of [3H]CP-55940 from human recombinant CB2 receptor expressed in HEK cells; type: cell-based, HEK293
Sequence of Cannabinoid receptor 2 (P34972 whole entry): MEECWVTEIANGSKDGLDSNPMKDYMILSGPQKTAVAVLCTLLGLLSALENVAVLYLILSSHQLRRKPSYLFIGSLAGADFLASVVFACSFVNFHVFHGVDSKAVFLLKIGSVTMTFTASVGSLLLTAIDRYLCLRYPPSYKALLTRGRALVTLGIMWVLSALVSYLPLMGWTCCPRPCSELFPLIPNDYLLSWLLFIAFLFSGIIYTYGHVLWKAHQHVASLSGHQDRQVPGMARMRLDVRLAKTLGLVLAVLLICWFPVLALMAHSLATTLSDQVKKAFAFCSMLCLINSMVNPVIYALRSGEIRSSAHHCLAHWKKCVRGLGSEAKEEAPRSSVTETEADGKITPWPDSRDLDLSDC

[6] = target: T3, Transient receptor potential cation channel subfamily V member 1 (Homo sapiens, UniProt Q8NER1); assay: Inhibition of TRPV1
T3 sequence (Q8NER1 whole entry): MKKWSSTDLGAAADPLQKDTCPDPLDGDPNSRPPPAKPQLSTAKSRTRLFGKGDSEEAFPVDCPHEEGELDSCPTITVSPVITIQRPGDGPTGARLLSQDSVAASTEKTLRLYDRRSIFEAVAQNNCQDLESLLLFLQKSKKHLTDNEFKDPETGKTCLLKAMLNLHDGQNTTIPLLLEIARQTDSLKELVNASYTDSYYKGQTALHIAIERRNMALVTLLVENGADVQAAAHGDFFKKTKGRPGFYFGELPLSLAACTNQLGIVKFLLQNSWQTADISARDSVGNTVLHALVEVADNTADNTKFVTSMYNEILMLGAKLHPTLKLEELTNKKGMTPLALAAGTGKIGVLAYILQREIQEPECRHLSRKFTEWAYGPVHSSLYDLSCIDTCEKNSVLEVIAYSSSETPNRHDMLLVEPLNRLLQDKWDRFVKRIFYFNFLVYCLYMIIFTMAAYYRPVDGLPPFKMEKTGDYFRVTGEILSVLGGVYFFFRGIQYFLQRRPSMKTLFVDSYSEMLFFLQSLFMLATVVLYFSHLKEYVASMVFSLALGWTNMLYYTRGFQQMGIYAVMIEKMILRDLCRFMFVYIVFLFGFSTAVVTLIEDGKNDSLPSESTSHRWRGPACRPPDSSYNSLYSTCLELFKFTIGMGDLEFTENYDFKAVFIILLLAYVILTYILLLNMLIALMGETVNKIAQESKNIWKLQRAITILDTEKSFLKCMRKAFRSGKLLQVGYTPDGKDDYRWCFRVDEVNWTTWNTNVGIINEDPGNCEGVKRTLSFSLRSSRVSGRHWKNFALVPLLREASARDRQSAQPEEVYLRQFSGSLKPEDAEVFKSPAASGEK

[7] = target: T3, Transient receptor potential cation channel subfamily V member 1; assay: Agonist activity at TRPV1; type: functional
[8] = (§3) Inhibition of COX-mediated 6-keto-PGF1alpha production in C57BL/6 mouse brain homogenate; type: tissue-based; procedure, shortened: as §2
[9] = species on record: Mus musculus; assay: as §3; type: tissue-based; procedure, shortened: as §2
[10] = Inhibition of COX-mediated PGE2 production in C57BL/6 mouse brain homogenate measured after 6 hrs in presence of FAAH inhibitor URB532; type: tissue-based
[11] = (§4) Inhibition of COX-mediated PGE2 production in C57BL/6 mouse brain homogenate; type: tissue-based; procedure, shortened: as §2
[12] = species on record: Mus musculus; assay: as §4; type: tissue-based; procedure, shortened: as §2
[13] = species on record: Mus musculus; assay: Inhibition of PGE2 production in LPS-stimulated COX-2 knockout C57BL/6 mouse brain homogenate measured after 6 hrs; type: functional; conditions: C57BL/6, Brain
Procedure, shortened: (§5)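 COX-1−/− or COX-2−/− mice injected i.p. with LPS 50 µg kg−1; brains taken 6 h later and homogenised in Tris pH 7.4/phenol/protease-inhibitor buffer. COX activity measured with inhibitor or vehicle: 150 µM arachidonic acid, 37°C, 5 min, formic acid stop to pH 2.5. PGE2 extracted in ethyl acetate/hexane and measured by GC-MS/MS.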

[14] = species on record: Mus musculus; assay: Ratio of IC50 for COX-mediated PGE2 production in C57BL/6 mouse brain homogenate measured after 6 hrs in absence of FAAH inhibitor URB532 to IC50 for COX-mediated PGE2 production in C57BL/6 mouse brain homogenate measured after 6 hrs in presence of FAAH inhibitor URB532; type: tissue-based
[15] = species on record: Mus musculus; assay: Inhibition of PGE2 production in LPS-stimulated COX-2 knockout C57BL/6 mouse brain homogenate at 0.4 uM measured after 6 hrs; type: functional; procedure, shortened: as §5
[16] = species on record: Mus musculus; assay: Inhibition of PGE2 production in LPS-stimulated COX-1 knockout C57BL/6 mouse brain homogenate at 0.8 uM measured after 6 hrs; type: functional; procedure, shortened: as §5
[17] = species on record: Mus musculus; assay: Inhibition of PGE2 production in LPS-stimulated COX-1 knockout C57BL/6 mouse brain homogenate measured after 6 hrs; type: functional; conditions: C57BL/6, Brain; procedure, shortened: as §5
[18] = Prodrug activation in C57BL/6 mouse CSF assessed as formation of arachidonoyl-4-methylaminoantipyrin at 600 mg/kg, po administered daily measured after 120 hrs; type: organism-based, Cerebrospinal fluid; set-up: dose 600 mg/kg, route oral; conditions: in vivo
Procedure, shortened: (§6)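 Dipyrone was given in the drinking water, and mice were killed on day 2 (48 h) or day 5 (120 h) under isoflurane. Tissue was extracted with diisopropyl ether/ethyl acetate 1:3, dried and taken up in acetonitrile/water 9:1. The amides were measured by LC-MS/MS on a C18 column. Semi-quantification used external calibration with 10, 100 and 1000 pg standards.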

[19] = system: Spleen; assay: Prodrug activation in C57BL/6 mouse spleen assessed as formation of arachidonoyl-4-aminoantipyrin at 600 mg/kg, po administered daily measured after 120 hrs; type: organism-based; set-up: dose 600 mg/kg, route oral; conditions: in vivo; procedure, shortened: as §6
[20] = Prodrug activation in C57BL/6 mouse CSF assessed as formation of arachidonoyl-4-methylaminoantipyrin at 600 mg/kg, po administered daily measured after 48 hrs; type: organism-based, Cerebrospinal fluid; set-up: dose 600 mg/kg, route oral; conditions: in vivo; procedure, shortened: as §6
[21] = Prodrug activation in C57BL/6 mouse CSF assessed as formation of arachidonoyl-4-aminoantipyrin at 600 mg/kg, po administered daily measured after 120 hrs; type: organism-based, Cerebrospinal fluid; set-up: dose 600 mg/kg, route oral; conditions: in vivo; procedure, shortened: as §6
[22] = system: Spleen; assay: Prodrug activation in C57BL/6 mouse spleen assessed as formation of arachidonoyl-4-methylaminoantipyrin at 600 mg/kg, po administered daily measured after 120 hrs; type: organism-based; set-up: dose 600 mg/kg, route oral; conditions: in vivo; procedure, shortened: as §6
[23] = system: Brain; assay: Prodrug activation in FAAH wild type C57BL/6 mouse brain assessed as formation of arachidonoyl-4-aminoantipyrin at 600 mg/kg, po administered daily measured after 120 hrs; type: organism-based; set-up: dose 600 mg/kg, route oral; conditions: in vivo; procedure, shortened: as §6
[24] = Prodrug activation in C57BL/6 mouse CSF assessed as formation of arachidonoyl-4-aminoantipyrin at 600 mg/kg, po administered daily measured after 48 hrs; type: organism-based, Cerebrospinal fluid; set-up: dose 600 mg/kg, route oral; conditions: in vivo; procedure, shortened: as §6
[25] = system: Spleen; assay: Prodrug activation in C57BL/6 mouse spleen assessed as formation of arachidonoyl-4-methylaminoantipyrin at 600 mg/kg, po administered daily measured after 48 hrs; type: organism-based; set-up: dose 600 mg/kg, route oral; conditions: in vivo; procedure, shortened: as §6
[26] = system: Brain; assay: Prodrug activation in FAAH wild type C57BL/6 mouse brain assessed as formation of arachidonoyl-4-methylaminoantipyrin at 600 mg/kg, po administered daily measured after 48 hrs; type: organism-based; set-up: dose 600 mg/kg, route oral; conditions: in vivo; procedure, shortened: as §6
[27] = system: Brain; assay: Prodrug activation in FAAH wild type C57BL/6 mouse brain assessed as formation of arachidonoyl-4-methylaminoantipyrin at 600 mg/kg, po administered daily measured after 120 hrs; type: organism-based; set-up: dose 600 mg/kg, route oral; conditions: in vivo; procedure, shortened: as §6
[28] = system: Brain; assay: Prodrug activation in FAAH wild type C57BL/6 mouse brain assessed as formation of arachidonoyl-4-aminoantipyrin at 600 mg/kg, po administered daily measured after 48 hrs; type: organism-based; set-up: dose 600 mg/kg, route oral; conditions: in vivo; procedure, shortened: as §6
[29] = system: Spleen; assay: Prodrug activation in C57BL/6 mouse spleen assessed as formation of arachidonoyl-4-aminoantipyrin at 600 mg/kg, po administered daily measured after 48 hrs; type: organism-based; set-up: dose 600 mg/kg, route oral; conditions: in vivo; procedure, shortened: as §6

`Cc1c(N)c(=O)n(-c2ccccc2)n1C` [AMPYRONE] showed an IC50 [1] of 1000 µM and an IC50 [2] of 1000 µM.
For `CCCCC/C=C\C/C=C\C/C=C\C/C=C\CCCC(=O)Nc1c(C)n(C)n(-c2ccccc2)c1=O`, the Ki [3] was 2.9 µM, the inhibition [4] was “inactive” and the Ki [5] was 5.4 µM. For the same compound, the inhibition [6] was “inactive”.
Work on `CCCCC/C=C\C/C=C\C/C=C\C/C=C\CCCC(=O)Nc1ccc(O)cc1` yielded an EC50 [7] of 0.026 µM.
In the case of `CCCCC/C=C\C/C=C\C/C=C\C/C=C\CCCC(=O)N(C)c1c(C)n(C)n(-c2ccccc2)c1=O`, the IC50 [8] is reported as 5.2 µM, the inhibition [9] is reported as “Dose-dependent effect” and the IC50 [10] is reported as 0.058 µM. For the same compound, the IC50 [11] was 13.2 µM, the inhibition [12] was “Dose-dependent effect” and the IC50 [13] was 0.107 µM. The Ki [3] was 7.8 µM, the Ratio IC50 [14] was over 200 and the Ki [5] was 3 µM. The inhibition [15] was 30%, the inhibition [16] was “Active” and the IC50 [17] was 0.355 µM.
With `Cc1c(N(C)CS(=O)(=O)[O-])c(=O)n(-c2ccccc2)n1C.[Na+]` [DIPYRONE SODIUM] the Drug metabolism [18] was “Active”, the Drug metabolism [19] was “Active” and the Drug metabolism [20] was “Active”. The Drug metabolism [21] was “Active”, the Drug metabolism [22] was “Active” and the Drug metabolism [23] was “Active”. For the same compound, the Drug metabolism [24] was “Active”, the Drug metabolism [25] was “Active” and the Drug metabolism [26] was “Active”. The Drug metabolism [27] was “Active”, the Drug metabolism [28] was “Active” and the Drug metabolism [29] was “Active”.
